# Measurements published in ChEMBL document CHEMBL1147848, “1-(5-Carboxy- and 5-carbamoylindol-1-yl)propan-2-ones as inhibitors of human cytosolic phospholipase A2alpha: bioisosteric replacement of the carboxylic acid and carboxamide moiety” (Bioorg Med Chem, 2007).
# Activity calls are given as the source filed them. No cut-off for these calls is given here.
# Target: T1, Cytosolic phospholipase A2 (Homo sapiens, UniProt P47712)
# T1 sequence (P47712 whole entry): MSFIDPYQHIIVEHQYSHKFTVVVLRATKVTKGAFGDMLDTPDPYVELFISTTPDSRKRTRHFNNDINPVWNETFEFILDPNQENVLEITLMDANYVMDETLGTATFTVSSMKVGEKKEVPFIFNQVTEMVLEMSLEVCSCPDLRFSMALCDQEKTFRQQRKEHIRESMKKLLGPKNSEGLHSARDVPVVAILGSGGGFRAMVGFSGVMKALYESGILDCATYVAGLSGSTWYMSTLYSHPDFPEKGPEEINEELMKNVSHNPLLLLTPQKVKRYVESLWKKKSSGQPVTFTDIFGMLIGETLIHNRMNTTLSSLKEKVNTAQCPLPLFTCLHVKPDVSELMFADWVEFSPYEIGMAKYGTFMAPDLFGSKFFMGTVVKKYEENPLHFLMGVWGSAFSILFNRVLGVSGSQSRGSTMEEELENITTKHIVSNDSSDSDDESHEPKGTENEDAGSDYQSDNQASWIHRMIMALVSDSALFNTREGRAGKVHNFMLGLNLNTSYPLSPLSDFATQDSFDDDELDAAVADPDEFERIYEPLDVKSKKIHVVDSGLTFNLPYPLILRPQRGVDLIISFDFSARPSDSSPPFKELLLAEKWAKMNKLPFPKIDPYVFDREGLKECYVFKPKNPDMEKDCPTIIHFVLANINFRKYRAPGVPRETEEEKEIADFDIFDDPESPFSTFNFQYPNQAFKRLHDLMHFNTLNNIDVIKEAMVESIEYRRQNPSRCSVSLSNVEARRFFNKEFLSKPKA
# Assay: Inhibition of human platelet cPLA2-alpha assessed as arachidonic acid release by vesicle assay
# Procedure, shortened: (§1)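 cPLA2α isolated from human platelets. Highest test concentration 10 µM, kept low to limit inhibitor mole fraction in the interface. Incubated 60 min. Released arachidonic acid is cleaned up by solid-phase extraction, then quantified by reversed-phase HPLC with UV detection at 200 nm.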
row,IC50 [µM],SMILES
1,0.84,CCCCCCCCc1ccc(OCC(=O)Cn2ccc3cc(C(=O)N(C)C)ccc32)cc1
2,0.31,CCCCCCCCc1ccc(OCC(=O)Cn2ccc3cc(S(=O)(=O)NC)ccc32)cc1
3,3.5,CCCCCCCCc1ccc(OCC(=O)Cn2ccc3cc(-c4noc(=O)[nH]4)ccc32)cc1
4,0.5,CCCCCCCCc1ccc(OCC(=O)Cn2ccc3cc(S(=O)(=O)N(C)C)ccc32)cc1
5,1.1,CCCCCCCCc1ccc(OCC(=O)Cn2ccc3cc(-c4nnn[nH]4)ccc32)cc1
6,0.39,CCCCCCCCc1ccc(OCC(=O)Cn2ccc3cc(S(N)(=O)=O)ccc32)cc1
7,0.37,CCCCCCCCc1ccc(OCC(=O)Cn2ccc3cc(C(=O)NC)ccc32)cc1
8,0.5,CCCCCCCCc1ccc(OCC(=O)Cn2ccc3cc(C(=O)N4CCOCC4)ccc32)cc1

row,SMILES,IC50 [µM]
1,CCCCCCCCc1ccc(OCC(=O)Cn2cc(C(=O)OC)c3cc(C(=O)O)ccc32)cc1,0.005
2,CCCCC/C=C\C/C=C\C/C=C\C/C=C\CCCC(=O)C(F)(F)F [ARACHIDONYL TRIFLUOROMETHYLKETONE],2.3

# Target: T2, Cytosolic phospholipase A2 (Homo sapiens) (UniProt P47712)
# T2 sequence (whole entry): T1 sequence (P47712 whole entry)
# Assay: Inhibition of human platelet cPLA2-alpha assessed as arachidonic acid release at 10 uM by vesicle assay
# Procedure, shortened: as §1
Activity,inhibition [%],SMILES
inactive,–,CCCCCCCCc1ccc(OCC(=O)Cn2ccc3cc(-c4nc(CC)no4)ccc32)cc1
inactive,–,CCCCCCCCc1ccc(OCC(=O)Cn2ccc3cc(-c4nc(Cc5ccccc5)no4)ccc32)cc1
–,29,CCCCCCCCc1ccc(OCC(=O)Cn2ccc3cc(/C=C4\SC(=O)NC4=O)ccc32)cc1
